A short description of assay [1]: Her2 expression decrease, cell viability multiplex – SKBR3 breast tumor cells, AlphaScreen, ATP viability, primary screen (AID 461;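 active = Her2 level under about 52% in both replicate screens, with viability over 70% of control, limit read from the data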;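 as to Her2 level: lower value means less Her2 protein in the cells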;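 as to viability: percent of carrier control wells set as 100% viability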). The settings on record: SKBR3 Her2 protein level, 18-24 h, measured here: SKBR3 viability, ATP luminescence, at 10 µM. (In general: Bead proximity is the source of the signal in Alpha formats.)
Assay [2] deals with Receptor tyrosine-protein kinase erbB-2 (Homo sapiens) (UniProt P04626). The description is as above. Particulars: 18-24 h, at 10 µM, stronger effect = lower value.
Chain of Receptor tyrosine-protein kinase erbB-2 (Homo sapiens) (P04626 whole entry, looked up): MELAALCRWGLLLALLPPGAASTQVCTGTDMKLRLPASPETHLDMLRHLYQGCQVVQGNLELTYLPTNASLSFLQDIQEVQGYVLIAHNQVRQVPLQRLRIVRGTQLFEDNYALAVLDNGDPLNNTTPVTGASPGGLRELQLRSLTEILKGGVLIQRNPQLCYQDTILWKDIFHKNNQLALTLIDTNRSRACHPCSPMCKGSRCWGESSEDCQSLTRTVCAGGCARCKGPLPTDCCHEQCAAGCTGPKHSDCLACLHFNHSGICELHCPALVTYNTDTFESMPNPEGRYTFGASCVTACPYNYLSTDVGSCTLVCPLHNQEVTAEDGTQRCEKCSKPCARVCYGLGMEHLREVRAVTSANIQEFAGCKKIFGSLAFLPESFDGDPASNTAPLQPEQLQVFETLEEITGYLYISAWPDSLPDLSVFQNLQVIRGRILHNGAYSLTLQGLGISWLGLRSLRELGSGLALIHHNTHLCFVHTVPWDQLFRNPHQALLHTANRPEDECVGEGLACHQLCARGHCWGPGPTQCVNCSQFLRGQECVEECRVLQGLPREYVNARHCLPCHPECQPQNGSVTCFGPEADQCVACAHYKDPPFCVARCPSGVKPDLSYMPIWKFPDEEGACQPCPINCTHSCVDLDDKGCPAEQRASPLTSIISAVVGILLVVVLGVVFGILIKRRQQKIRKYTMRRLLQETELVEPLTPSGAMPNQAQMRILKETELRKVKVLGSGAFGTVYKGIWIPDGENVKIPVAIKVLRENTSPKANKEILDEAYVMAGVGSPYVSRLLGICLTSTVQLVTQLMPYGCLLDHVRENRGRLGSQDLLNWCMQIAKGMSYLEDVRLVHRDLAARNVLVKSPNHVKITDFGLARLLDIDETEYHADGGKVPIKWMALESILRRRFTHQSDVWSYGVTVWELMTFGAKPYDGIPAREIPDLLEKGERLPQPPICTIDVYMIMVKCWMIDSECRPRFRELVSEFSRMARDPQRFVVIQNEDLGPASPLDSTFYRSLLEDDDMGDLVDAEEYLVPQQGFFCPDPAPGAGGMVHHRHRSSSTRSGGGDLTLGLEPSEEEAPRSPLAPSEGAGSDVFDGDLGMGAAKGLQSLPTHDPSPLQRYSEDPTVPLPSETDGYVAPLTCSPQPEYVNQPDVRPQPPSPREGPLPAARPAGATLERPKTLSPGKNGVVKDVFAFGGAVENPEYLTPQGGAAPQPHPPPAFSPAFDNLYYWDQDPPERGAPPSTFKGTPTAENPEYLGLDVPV
Assay [3] can be described thus: reduced viability of SK-BR-3 breast cancer cells – cell-based, 24 h, human, pilot screen (AID 572;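 active = viability at or below 10% of carrier control in both of two separate runs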;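 also: compound exposure lasted between 18 and 24 h rather than exactly 24 h; 100% = carrier-treated control wells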). The settings on record: SK-BR-3 viability, CellTiter-Glo luminescence, at 10 µM, stronger effect = lower value. For orientation: ATP-based viability assays read luminescence as a measure of living cells.
Assay [4] is described as follows: HUVEC growth inhibition – cell-based, human, primary screen (AID 575;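 active = viability at or below 30% in both replicate assays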;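 also: 100% = median of untreated cell wells with 0.1% DMSO on each plate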). The settings on record: HUVEC proliferation, CellTiter-Glo luminescence, 72 h; at 10 µM; stronger effect = lower value. In a few lines:
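Material: primary human umbilical vein endothelial cells / Schedule: 72 h exposure, 37 °C, 5% CO2, 30 min RT equilibration / Signal: ATP-based CellTiter-Glo luminescent read / Read-out basis: percent of median DMSO-control luminescence / Control set: 32 DMSO-only cell-control wells (high), 32 MePR drug-control wells (low) per plate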

Assay [5] is described as follows: H69AR cell proliferation blockers – human, duplicate replicates, primary screen (AID 580;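 active = viability at or under a set limit in both replicates, limit being median viability minus 3 SD, cut at about 48% in these data, passing the limit was not always enough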;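 also: 100% = mean luminescence of untreated wells and 0% = no signal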). The settings on record: H69AR lung tumor cells viability, ATP luminescence, 72 h; at 10 µM; stronger effect = lower value.
Assay [6] in a line: MRP1 drug-resistance reversers in H69AR cells – cell-based, doxorubicin co-treatment, pilot screen (AID 601;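 active = viability loss from added drug above about 55%, and viability with drug at most 40%, in both replicates, limit read from the data, passing the limit was not always enough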). The settings on record: CellTiter-Glo, 72 h, at 10 µM; for differential viability (reversal): stronger effect = higher value.
Assay [7] can be described thus: yeast transport mutant growth inhibition pilot in 384-well plates, post-Golgi transport modulator project (AID 636; in the data active = inhibition above about 31%). The settings on record: absorbance 615 nm, about 18 h, stronger effect = higher value.
Assay [8] is described as follows: growth suppression of yeast trafficking mutant, preliminary HTS, modulators of trafficking downstream of Golgi apparatus project, 1536-format plate, OD 615 nm (AID 637). The settings on record: yeast transport mutant growth, absorbance 615 nm, 18 h; stronger effect = higher value.
The mark [9] stands for this setting: H69AR cells + 2 uM doxorubicin, measured here: viability with 2 uM doxorubicin, stronger effect = lower value.
The mark [10] stands for this setting: H69AR cells, compound alone cytotoxicity.

Structures are written as SMILES. Active and inactive are the calls of the source. Rule as the data show it, unless noted: active = inhibition above about 30%; inactive = the rest.

For `O=C(Nc1ccc2c(c1)OCO2)C1CCCN1C(=O)Nc1ccccc1F` (stereo not given), the viability (as a rule, a read-out of living cells in per cent, often relative to untreated cells) in assay [1] was 110%; in assay [3], 110% (inactive); in assay [4], 104% (inactive); in assay [5], 96.2% (inactive); in assay [6] (setting [9]), 87.9%; in assay [6] (setting [10]) it was 96.2%. In addition, the Her2 level in assay [2] is 90% (inactive). Also, the differential viability (reversal) in assay [6] (H69AR cells + 2 uM doxorubicin) was 8.28% (inactive). For the same compound, the inhibition (commonly the relative decrease from the control value, in per cent) is -2.89% (inactive) in assay [7] and -3.97% (inactive) in assay [8].

Turning to `COc1cccc(-c2nnc3sc(-c4ccc(C)cc4)nn23)c1`, the viability in assay [1] is 103%; in assay [3], 103% (inactive); in assay [4], 57% (inactive); in assay [5] it was 17.3% (active); in assay [6] (setting [9]), 78.8%; in assay [6] (setting [10]) it was 17.3%. Moreover, the Her2 level in assay [2] was 81% (inactive). In addition, the differential viability (reversal) in assay [6] (H69AR cells + 2 uM doxorubicin) was -61.5% (inactive). Moreover, the inhibition in assay [7] is -5.92% (inactive); in assay [8], -4.03% (inactive).

Consider `COc1cccc(NC(=O)N2CCN(C(=O)C(Cc3ccc(OC)c(OC)c3)NC(C)=O)CC2)c1` (stereo not given), for which the viability in assay [1] was 97%; in assay [3], 97% (inactive); in assay [4], 91.1% (inactive); in assay [5], 90.7% (inactive); in assay [6] (setting [9]), 88.5%; in assay [6] (setting [10]), 90.7%. Further, the Her2 level in assay [2] is 124% (inactive). The differential viability (reversal) in assay [6] (H69AR cells + 2 uM doxorubicin) was 2.21% (inactive). Besides, the inhibition in assay [7] is -4.62% (inactive); in assay [8], -7.5% (inactive).

For the compound `COCCn1c(SCC(=O)Nc2nnc(C)s2)nnc1-c1ccncc1`, the viability was 110% in assay [1]; 110% (inactive) in assay [3]; 101% (inactive) in assay [4]; 97.9% (inactive) in assay [5]; 86.1% in assay [6] (setting [9]); 97.9% in assay [6] (setting [10]). Also, in assay [2], the Her2 level is 94% (inactive). In addition, the differential viability (reversal) in assay [6] (H69AR cells + 2 uM doxorubicin) was 11.8% (inactive). Moreover, the inhibition is -5.95% (inactive) in assay [7] and 7.83% (inactive) in assay [8].

Regarding `COc1ccc2c(c1OC)C(=O)OC2Nn1cncn1` (stereo not given), the viability in assay [1] was 95.5%; in assay [3] it was 95.5% (inactive); in assay [4], 109% (inactive); in assay [5], 103% (inactive); in assay [6] (setting [9]), 99.3%; in assay [6] (setting [10]), 103%. In addition, the Her2 level in assay [2] is 96.5% (inactive). Further, in assay [6] (H69AR cells + 2 uM doxorubicin), the differential viability (reversal) was 3.5% (inactive). For the same compound, the inhibition is -4.08% (inactive) in assay [7] and 0.33% (inactive) in assay [8].

For the compound `O=C(NCCCN1CCOCC1)C1CC(=O)N(CCc2ccccc2)C1` (stereo not given), the viability was 104% in assay [1]; 104% (inactive) in assay [3]; 84.1% (inactive) in assay [4]; 94.8% (inactive) in assay [5]; 86.9% in assay [6] (setting [9]); 94.8% in assay [6] (setting [10]). The Her2 level in assay [2] is 89% (inactive). In assay [6] (H69AR cells + 2 uM doxorubicin), the differential viability (reversal) is 7.94% (inactive). Further, the inhibition was -3.68% (inactive) in assay [7] and -1.29% (inactive) in assay [8].

On to `O=C(COC(=O)c1ccccc1Oc1ccccc1)NC1CCS(=O)(=O)C1` (stereo not given), for which the viability was 107% in assay [1]; 107% (inactive) in assay [3]; 98.8% (inactive) in assay [4]; 90% (inactive) in assay [5]; 98.6% in assay [6] (setting [9]); 90% in assay [6] (setting [10]). For the same compound, the Her2 level in assay [2] was 104% (inactive). The differential viability (reversal) in assay [6] (H69AR cells + 2 uM doxorubicin) is -8.6% (inactive). Moreover, the results for the inhibition in assay [7] and in assay [8] were 0.54% (inactive) and -5.57% (inactive), respectively.

Turning to `CCn1c(=O)c(C(=O)NCc2ccc(OC)cc2)c(O)c2ccccc21`, the viability was 86.5% in assay [1]; 86.5% (inactive) in assay [3]; 46.7% (inactive) in assay [4]; 73.2% (inactive) in assay [5]; 86.7% in assay [6] (setting [9]); 73.2% in assay [6] (setting [10]). The Her2 level in assay [2] is 89.5% (inactive). Moreover, the differential viability (reversal) in assay [6] (H69AR cells + 2 uM doxorubicin) is -13.4% (inactive). Besides, the inhibition was -3.46% (inactive) in assay [7] and -8.5% (inactive) in assay [8].

On to `CCN1C(=O)c2cccc3c(NC(=O)c4ccc5c(c4)OCCO5)ccc1c23`, for which the viability in assay [1] was 108%; in assay [3], 108% (inactive); in assay [4], 55.5% (inactive); in assay [5], 52.2% (inactive); in assay [6] (setting [9]), 72.5%; in assay [6] (setting [10]) it was 52.2%. Besides, the Her2 level in assay [2] was 89% (inactive). The differential viability (reversal) in assay [6] (H69AR cells + 2 uM doxorubicin) was -20.3% (inactive). The values for the inhibition in assay [7] and in assay [8] were -4.81% (inactive) and 0.63% (inactive), respectively.

Consider `CCCCn1c(=O)[nH]c(=O)c2c1nc(-c1ccncc1)n2CCOC`, for which the viability in assay [1] was 108%; in assay [3], 108% (inactive); in assay [4] it was 90.5% (inactive); in assay [5], 94.2% (inactive); in assay [6] (setting [9]), 92.2%; in assay [6] (setting [10]) it was 94.2%. In addition, in assay [2], the Her2 level was 116% (inactive). Also, the differential viability (reversal) in assay [6] (H69AR cells + 2 uM doxorubicin) is 1.93% (inactive). In addition, the inhibition in assay [7] is 1.43% (inactive); in assay [8] it was -6.5% (inactive).

For `O=c1[nH]c2ccccc2nc1NCCN1CCOCC1`, the viability in assay [1] is 97.5%; in assay [3], 97.5% (inactive); in assay [4], 114% (inactive); in assay [5] it was 97.1% (inactive); in assay [6] (setting [9]) it was 89.1%; in assay [6] (setting [10]), 97.1%. Further, the Her2 level in assay [2] was 87.5% (inactive). Moreover, in assay [6] (H69AR cells + 2 uM doxorubicin), the differential viability (reversal) was 7.97% (inactive). The inhibition was -0.79% (inactive) in assay [7] and 3.93% (inactive) in assay [8].

In the case of `CCN1C(=O)OC2(CCCCC2)C1(C)O` (stereo not given), the viability was 107% in assay [1]; 107% (inactive) in assay [3]; 101% (inactive) in assay [4]; 105% (inactive) in assay [5]; 94.1% in assay [6] (setting [9]); 105% in assay [6] (setting [10]). In assay [2], the Her2 level is 93.5% (inactive). Also, the differential viability (reversal) in assay [6] (H69AR cells + 2 uM doxorubicin) is 11.4% (inactive). In addition, the inhibition in assay [7] is 0.13% (inactive); in assay [8] it was -7.27% (inactive).

As to `COc1ccc(N2CCN(CCCNC(=O)CC3Oc4ccc(C)cc4NC3=O)CC2)cc1` (stereo not given), the viability is 87.5% in assay [1]; 87.5% (inactive) in assay [3]; 88.9% (inactive) in assay [4]; 89.6% (inactive) in assay [5]; 88.7% in assay [6] (setting [9]); 89.6% in assay [6] (setting [10]). The Her2 level in assay [2] is 99% (inactive). In addition, in assay [6] (H69AR cells + 2 uM doxorubicin), the differential viability (reversal) was 0.915% (inactive). The inhibition in assay [7] was -2.27% (inactive); in assay [8] it was -2.62% (inactive).

Take `COC(=O)c1cc(OC)c(OC)cc1NC(=O)CCC1CCCC1`: the viability in assay [1] was 103%; in assay [3], 103% (inactive); in assay [4], 88.8% (inactive); in assay [5] it was 102% (inactive); in assay [6] (setting [9]), 106%; in assay [6] (setting [10]), 102%. Also, the Her2 level in assay [2] was 95% (inactive). In addition, the differential viability (reversal) in assay [6] (H69AR cells + 2 uM doxorubicin) was -3.46% (inactive). The inhibition in assay [7] is 0.39% (inactive); in assay [8], 9.05% (inactive).

In the case of `CCN(CC)CCOC(=O)c1c(C)oc2ccc(O)cc12`, the viability in assay [1] is 102%; in assay [3] it was 102% (inactive); in assay [4] it was 89.7% (inactive); in assay [5], 95% (inactive); in assay [6] (setting [9]), 91.1%; in assay [6] (setting [10]), 95%. Also, in assay [2], the Her2 level is 109% (inactive). Moreover, the differential viability (reversal) in assay [6] (H69AR cells + 2 uM doxorubicin) was 3.9% (inactive). The inhibition in assay [7] is -0.53% (inactive); in assay [8] it was -6.94% (inactive).

Turning to `CCOc1ccc(N2CC(C(=O)Nc3cccc(C)c3C)CC2=O)cc1` (stereo not given), the viability in assay [1] is 118%; in assay [3], 118% (inactive); in assay [4], 111% (inactive); in assay [5] it was 108% (inactive); in assay [6] (setting [9]) it was 95.9%; in assay [6] (setting [10]), 108%. In addition, the Her2 level in assay [2] was 110% (inactive). Also, the differential viability (reversal) in assay [6] (H69AR cells + 2 uM doxorubicin) was 12.1% (inactive). Also, the inhibition in assay [7] is -3.47% (inactive); in assay [8], -4.43% (inactive).
